# Source: ChEMBL document CHEMBL2424651, “Synthesis and antiproliferative activity of new cytotoxic tri- and tetraazabenzo[3,2-a]fluorene-5,6-dione derivatives” (Bioorg Med Chem Lett, 2013)
# Experiments:
# [1] = Cytotoxicity against human KB/HeLa cells after 48 hrs by resazurin dye assay; assay type: functional, cell-based
# Outline: (§1)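 Cells were seeded in the supplier-recommended growth medium and grown 24 h at 37 °C/5% CO2, with density set per line to give a linear signal. Compound exposure was 48 h in total. Resazurin (0.2 mg/mL in DPBS) was added for the final 3 h, and fluorescence was read at 590 nm. Data were expressed as % efficacy against non-treated cells and cell-free blanks on each plate. EC50 came from non-linear regression.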
# NCI-H460 = experiment: Cytotoxicity against human NCI-H460 cells after 48 hrs by resazurin dye assay; assay type: functional, cell-based; conditions: NCI-H460, 48 h; outline: as §1
# SK-OV-3 [2] = experiment: Cytotoxicity against human SKOV3 cells after 48 hrs by resazurin dye assay; assay type: functional, cell-based; conditions: SK-OV-3, 48 h; outline: as §1
# SK-OV-3 [3] = experiment: Cytotoxicity against human SKOV3 cells at 31.6 uM after 48 hrs by resazurin dye assay; assay type: functional; conditions: SK-OV-3, 48 h
Structure (SMILES),EC50 [1],EC50 (NCI-H460),EC50 (SK-OV-3 [2]),inhibition at 31.6 µM (SK-OV-3 [3])
O=C1C(=O)c2c(nc3ccccn23)-c2ccncc21,244 nM,242 nM,498 nM,–
O=C1C(=O)c2c(nc3ccc(Cl)cn23)-c2ccncc21,394 nM,342 nM,525 nM,–
O=C1/C(=N\OCCO)c2cnccc2-c2nc3ccccn3c21,532 nM,521 nM,2060 nM,–
CN(C)CCO/N=C1\C(=O)c2c(nc3ccccn23)-c2ccncc21,406 nM,414 nM,931 nM,–
CN(C)CCN(C)c1cc2c(cn1)C(=O)C(=O)c1c-2nc2ccc(Cl)cn12,2800 nM,2140 nM,–,< 30%
O=C1C(=O)c2c(nc3ccccn23)-c2cnccc21,917 nM,620 nM,1220 nM,–
O=C1/C(=N\OCCO)c2ccncc2-c2nc3ccccn3c21,4350 nM,3880 nM,14700 nM,–
CN(C)CCO/N=C1\C(=O)c2c(nc3ccccn23)-c2cnccc21,6150 nM,2670 nM,2930 nM,–
O=C1C(=O)c2c(nc3ccccn23)-c2ncncc21,145 nM,337 nM,283 nM,–
COc1cccc2c1C(=O)c1c(O)c3c(c(O)c1C2=O)C[C@@](O)(C(=O)CO)C[C@@H]3O[C@H]1C[C@H](N)[C@H](O)[C@H](C)O1 [DOXORUBICIN],250 nM,40 nM,290 nM,–
O=C1c2c(O)ccc(O)c2C(=O)c2c(NCCNCCO)ccc(NCCNCCO)c21 [MITOXANTRONE],420 nM,30 nM,–,–
